The source made the active and inactive calls. No cut-off for these calls is given here.
Assays:
[1] = Cytotoxicity against human PLC/PRF/5 cells assessed as growth inhibition; assay type: functional, cell-based
[2] = system: PLC-PRF-5; experiment: Induction of apoptosis in human PLC/PRF/5 cells assessed as DNA fragmentation at 5 to 10 uM by ELISA; assay type: functional, cell-based
Summary of the method: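 PLC5 cells treated 24 h at 5 and 10 µM in culture; cell death quantified as DNA fragmentation by ELISA kit following manufacturer's standard protocol.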

[3] = target: Signal transducer and activator of transcription 3 (Homo sapiens) (UniProt P40763); experiment: Inhibition of STAT3-mediated cyclin D1 protein expression in human PLC/PRF/5 cells at 5 to 10 uM after 24 hrs by Western blot analysis; assay type: cell-based
Summary of the method: (§1)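 PLC5 cells in FBS-containing medium treated 24 h at 5 and 10 µM; whole-cell lysates immunoblotted for phospho-STAT3, total STAT3, cyclin D1 and survivin.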

[4] = target: RAF proto-oncogene serine/threonine-protein kinase (Homo sapiens) (UniProt P04049); experiment: Inhibition of raf kinase in human PLC/PRF/5 cell lysate at 10 uM after 24 hrs
[5] = system: PLC-PRF-5; experiment: Induction of apoptosis in human PLC/PRF/5 at 5 to 10 uM by flow cytometry; assay type: functional
Summary of the method: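 PLC5 cells treated 24 h at 5 and 10 µM; trypsinized, washed in PBS, stained with propidium iodide 30 min at 37 °C in the dark; apoptotic fraction read as sub-G1 population by flow cytometry; triplicate experiments.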

[6] = target: Signal transducer and activator of transcription 3 (Homo sapiens) (UniProt P40763); experiment: Inhibition of IL6-induced STAT3 phosphorylation in human PLC/PRF/5 cells at 10 uM after 24 hrs by ELISA; assay type: cell-based
Summary of the method: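 PLC5 cells pre-treated with IL-6 1 ng/mL, then exposed to compound at 10 µM for 24 h; lysates incubated on antibody-coated plate capturing phospho- and non-phospho-STAT3; phospho-STAT3 detected by absorbance at 450 nm; mean ± SD, N = 3.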

[7] = target: Signal transducer and activator of transcription 3 (Homo sapiens) (UniProt P40763); experiment: Inhibition of STAT3-mediated survivin expression in human PLC/PRF/5 cells at 5 to 10 uM after 24 hrs by Western blot analysis; assay type: cell-based; summary of the method: as §1
[8] = target: RAF proto-oncogene serine/threonine-protein kinase (Homo sapiens) (UniProt P04049); details: 5 uM

Signal transducer and activator of transcription 3 (Homo sapiens), sequence (P40763 whole entry): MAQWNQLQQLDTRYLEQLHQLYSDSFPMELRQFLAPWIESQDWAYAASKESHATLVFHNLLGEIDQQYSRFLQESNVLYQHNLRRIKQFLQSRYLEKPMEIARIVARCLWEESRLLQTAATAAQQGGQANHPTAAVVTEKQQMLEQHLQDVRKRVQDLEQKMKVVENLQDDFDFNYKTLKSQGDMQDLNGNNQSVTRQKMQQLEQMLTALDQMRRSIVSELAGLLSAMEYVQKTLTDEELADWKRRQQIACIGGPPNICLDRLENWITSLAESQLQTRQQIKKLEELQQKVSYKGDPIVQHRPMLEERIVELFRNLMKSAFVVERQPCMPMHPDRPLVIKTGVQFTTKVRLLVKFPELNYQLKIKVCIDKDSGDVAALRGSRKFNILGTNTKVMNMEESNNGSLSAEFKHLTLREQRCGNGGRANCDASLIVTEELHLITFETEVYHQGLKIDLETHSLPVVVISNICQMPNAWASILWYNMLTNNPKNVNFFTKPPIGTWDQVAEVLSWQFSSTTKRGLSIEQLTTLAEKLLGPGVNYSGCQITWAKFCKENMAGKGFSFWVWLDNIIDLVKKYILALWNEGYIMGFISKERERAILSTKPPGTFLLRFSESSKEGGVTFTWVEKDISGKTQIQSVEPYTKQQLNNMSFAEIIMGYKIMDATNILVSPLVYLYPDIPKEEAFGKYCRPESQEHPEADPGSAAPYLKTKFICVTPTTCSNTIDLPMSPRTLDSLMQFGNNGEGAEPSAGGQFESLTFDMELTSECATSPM

| Compound | IC50 ([1]; Homo sapiens, PLC-PRF-5) | also measured |
| --- | --- | --- |
| CNC(=O)c1cc(Oc2ccc(NC(=O)c3cc(C(F)(F)F)ccc3F)cc2)ccn1 | > 40 µM | – |
| CNC(=O)c1cc(Oc2ccc(NS(=O)(=O)c3ccc(C(C)(C)C)cc3)cc2)ccn1 | > 40 µM | – |
| O=C(Nc1cccc(Oc2ccnc3c([N+](=O)[O-])cccc23)c1)c1cc(C(F)(F)F)cc(C(F)(F)F)c1 | > 40 µM | – |
| CC(=O)Nc1cccc2c(Oc3cccc(NC(=O)c4cc(C(F)(F)F)cc(C(F)(F)F)c4)c3)ccnc12 | 10.8 µM | – |
| CC(=O)Nc1cccc2c(Oc3ccc(NC(=O)c4cc(C(F)(F)F)cc(C(F)(F)F)c4)c(C)c3)ccnc12 | > 40 µM | – |
| CNC(=O)c1cc(Oc2ccc(NC(=O)c3cc(C(F)(F)F)cc(C(F)(F)F)c3)cc2)ccn1 | > 40 µM | – |
| O=C(Nc1ccc(Oc2ccnc3ccccc23)cc1)c1cc(C(F)(F)F)cc(C(F)(F)F)c1 | 16 µM | – |
| Nc1cccc2c(Oc3cccc(NC(=O)c4cc(C(F)(F)F)cc(C(F)(F)F)c4)c3)ccnc12 | 19 µM | – |
| SC-1 [listing 1 of 2 here] | – | Activity [2]: Active; inhibition [3]: Active; inhibition [4]: inactive; Activity [5]: Active; inhibition [6]: Active; inhibition [7]: Active |
| CNC(=O)c1cc(Oc2ccc(NC(=O)c3ccc(C(F)(F)F)cc3)cc2)ccn1 | > 40 µM | – |
| O=[N+]([O-])c1cccc2c(Oc3ccc(NS(=O)(=O)c4ccc(C(F)(F)F)cc4Br)cc3)ccnc12 | > 40 µM | – |
| CNC(=O)c1cc(Oc2ccc(NC(=O)Nc3ccc(Cl)c(C(F)(F)F)c3)cc2)ccn1 [SORAFENIB] | 8.3 µM | inhibition [8]: 50% |
| Cc1cc(Oc2ccnc3c([N+](=O)[O-])cccc23)ccc1NC(=O)c1cc(C(F)(F)F)cc(C(F)(F)F)c1 | > 40 µM | – |
| O=[N+]([O-])c1cc(C(F)(F)F)ccc1S(=O)(=O)Nc1ccc(Oc2ccnc3ccccc23)cc1 | > 40 µM | inhibition [3]: inactive; inhibition [7]: inactive |
| Cc1cc(Oc2ccnc3c(N)cccc23)ccc1NC(=O)c1cc(C(F)(F)F)cc(C(F)(F)F)c1 | 25.4 µM | – |
| CNC(=O)c1cc(Oc2ccc(NS(=O)(=O)c3ccccc3[N+](=O)[O-])cc2)ccn1 | > 40 µM | – |
| CNC(=O)c1cc(Oc2ccc(NS(=O)(=O)c3ccc([N+](=O)[O-])cc3)cc2)ccn1 | > 40 µM | – |
| O=S(=O)(Nc1ccc(Oc2ccnc3ccccc23)cc1)c1ccc(C(F)(F)F)cc1Br | > 40 µM | – |
| O=[N+]([O-])c1cc(C(F)(F)F)ccc1S(=O)(=O)Nc1ccc(Oc2ccnc3c([N+](=O)[O-])cccc23)cc1 | > 40 µM | – |
| O=C(Nc1ccc(Oc2ccnc3ccccc23)cc1)c1cc(C(F)(F)F)ccc1F | 21.1 µM | – |
| CNC(=O)c1cc(Oc2ccc(NS(=O)(=O)c3ccc(C(F)(F)F)cc3Br)cc2)ccn1 | > 40 µM | – |
| SC-1 [listing 2 of 2 here] | – | IC50 ([1]; plc-prf-5): 7.5 µM |
| O=C(Nc1ccc(Oc2ccnc3c([N+](=O)[O-])cccc23)cc1)c1cc(C(F)(F)F)cc(C(F)(F)F)c1 | > 40 µM | – |
| CNC(=O)c1cc(Oc2ccc(NS(=O)(=O)c3ccccc3)cc2)ccn1 | > 40 µM | – |
| CNC(=O)c1cc(Oc2ccc(NS(=O)(=O)c3ccc4ccccc4c3)cc2)ccn1 | > 40 µM | – |
| CNC(=O)c1cc(Oc2ccc(NS(=O)(=O)c3ccc(F)cc3)cc2)ccn1 | > 40 µM | – |
| O=C(Nc1ccc(Oc2ccnc3c([N+](=O)[O-])cccc23)cc1)c1cc(C(F)(F)F)ccc1F | > 40 µM | – |
